Hits are enriched below; roughly 4.1% of the tested compounds scored in any of these assays.
STAT1 activator = STAT1 signaling activators, primary screen, cell-based, HTS, luciferase reporter; AID 932, 2007; activation (% of control), % at 5.5 µM; NIH 3T3 STAT1-luciferase reporter, IFN-gamma, luminescence; 100% = IFN-gamma alone, no compound; 200,000 compounds, 2.6% hits;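 active = activation above the screen-wide mean activation plus 3 SD, cut at about 130% in these data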;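 also: raw ratio to IFN-gamma control signal so 100% means no change and 0% no light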
APP 5'UTR act = activators of APP 5'UTR luciferase reporter, primary screen, SH-SY5Y cells; 190,000 compounds, 1% hits; SH-SY5Y APP 5'UTR luciferase reporter, luminescence; zero percent = DMSO vehicle wells; activation, % at 2 µM;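 active = activation above a set limit, based on mean plus 3 SD of controls, cut at about 140% in these data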
FLuc inh counter = firefly luciferase enzyme inhibitors, primary screen, artefact control for luciferase-based inhibitor screens, biochemical, luminescence, ATPLite | Luciferin 4-monooxygenase (Photinus pyralis), P08659 | 10 min | inhibition, % at 10 µM | 200,000 compounds, 1.5% hits | AID 1006, 2008;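 active = inhibition above about 50% when tested at 10 µM, limit read from the data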
Target sequence (P08659 whole entry, looked up): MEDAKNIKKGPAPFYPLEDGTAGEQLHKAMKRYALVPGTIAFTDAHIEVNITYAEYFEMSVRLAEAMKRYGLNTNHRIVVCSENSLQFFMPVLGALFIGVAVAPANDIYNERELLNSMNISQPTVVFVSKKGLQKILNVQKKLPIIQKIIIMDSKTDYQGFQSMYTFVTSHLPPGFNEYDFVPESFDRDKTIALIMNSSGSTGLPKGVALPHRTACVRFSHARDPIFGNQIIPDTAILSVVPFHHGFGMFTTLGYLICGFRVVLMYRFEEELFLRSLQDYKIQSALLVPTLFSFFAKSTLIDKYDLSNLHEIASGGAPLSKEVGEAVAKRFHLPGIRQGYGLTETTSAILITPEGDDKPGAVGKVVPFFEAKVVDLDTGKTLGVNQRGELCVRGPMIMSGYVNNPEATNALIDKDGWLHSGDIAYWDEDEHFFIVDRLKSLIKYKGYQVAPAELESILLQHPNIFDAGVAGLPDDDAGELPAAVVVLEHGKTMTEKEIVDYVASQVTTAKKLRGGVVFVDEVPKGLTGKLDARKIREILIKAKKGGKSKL
FLuc stim CS = FLuc activators, initial screening, artefact control for FLuc-dependent activation tests, biochemical, ATPlite luminescence; Luciferin 4-monooxygenase (Photinus pyralis), P08659; ATPlite luciferase biochemical, 10 min; 0 = ATP-free wells, 1 = DMSO control; activation factor at 10 µM; 200,000 tested, under 10 active;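 active = luciferase activation factor, scaled between plate controls, of at least 2 with compound at 10 µM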
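Assay system – cell-free luciferase reagent · Medium – PBS-based ATP solution · Dosing – test compounds dosed from 2 mM stocks in 100% DMSO · Timing – 10 min, room temperature · Technique – light output (luminescence) · Measure – luminescence gain marking luciferase activators · Controls – No-ATP low control, compound-free enzyme-plus-ATP high control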
NF-kB neuron act = activators of NF-kB expression in neurons, primary screen, cell-based, HTS | fold change at 12.5 µM | 190,000 compounds, 1.6% hits | human neuronal cells, NF-kB reporter expression; hits give high values; in the data active = fold change above about 3.3
Starred values were filed as active, the others as inactive; . = not tested or not shown.

SMILES	STAT1 activator	APP 5'UTR act	FLuc inh counter	FLuc stim CS	NF-kB neuron act
Cc1c(-c2ccccn2)c(=O)[nH]n1-c1ccc(F)cc1	104.9	124.8	60.9*	0.4	3.81*
Cc1cc(SC(C)C(=O)Nc2ncc(Cl)cc2Cl)nc2ccccc12 (stereo not drawn)	103.3	-1.4	-4.6	1	3.4*
Cc1ccc(-c2nc3ccsc3c(=O)[nH]2)cc1	127.1	198.5*	74.8*	0.3	2.42
CC1(C)CC(=O)C2=C(C1)NC(=O)CC2c1ccccc1F (stereo not drawn)	98.2	4.6	-5.8	1.1	1.04
CCN(CC)CCN1C(=O)C(=O)/C(=C(/O)c2c(C)[nH]c(C(=O)OC)c2C)C1c1ccccc1 (stereo not drawn)	103.0	-17.8	-3.4	1	1.36
COc1ccc(N/C=C/C(=O)c2ccc(Oc3ncccn3)cc2)cc1	106.3	-10.4	38.0	0.6	1.23
CCCCCNCC(=O)Nc1cc(C(F)(F)F)ccc1OCCOC	98.0	9.5	-5.4	1.1	0.84
COC(=O)c1cccc(NC(=O)/C=C/c2ccc3c(c2)OCO3)c1	92.5	11.8	69.2*	0.3	1.47
O=C(NC1CCCCCCC1)NC1CCCCC1	132.5*	12.0	3.8	1	2.72
c1ccc2c(Oc3ccc4c(c3)OCO4)nncc2c1	137.8*	119.8	46.6	0.5	4.32*
O=C(Nc1cccc(-c2nc3cc(Cl)ccc3o2)c1)C1CCCO1 (stereo not drawn)	130.1*	.	3.4	1	3.43*
CCOC(=O)c1cnc(-n2nc(C)cc2C)nc1N1CC(C)OC(C)C1 (stereo not drawn)	96.0	4.7	.	.	.
Cc1ccccc1OCC(O)Cn1c(Br)nc2c1c(=O)n(C)c(=O)n2C (stereo not drawn)	93.2	-19.6	-5.7	1.1	1.08
Cc1cc(C)n2nc(SC(C)C(=O)Nc3ccc(Cl)cn3)nc2n1 (stereo not drawn)	105.6	24.0	-4.7	1	1.1
O=[N+]([O-])c1ccc(N=NNc2ccccc2)cc1	134.9*	58.2	7.7	0.9	3.65*
COc1nc(-c2ccccc2)nc(C)c1CC(=O)O	98.8	-9.0	0.1	1	1.03
c1ccc(-c2csc(-c3ccncc3)n2)cc1	132.7*	7.4	3.4	1	1.4
CC(C)N1C(=O)C2C(C(=O)NC3CCCCC3)C3C=CC2(O3)C1C(=O)NC1CCCCC1 (stereo not drawn)	84.4	8.1	-3.0	1	1.05
O=C(CSc1nc2ccccc2c(=O)[nH]1)N1CCCCC1	106.6	7.6	-3.2	1	1.46
O=S(=O)(Cc1cc(-c2ccccc2)no1)c1ccccc1	129.1*	33.5	11.0	0.9	1.61
C=CCNC(=O)CCc1nnc(C2(c3ccc(Cl)cc3)CCC2)o1	140.3*	57.1	-2.2	1	2.87
C=CCOc1c(Cl)cc(CNc2ccc(N(C)C)cc2)cc1OC	136.9*	66.7	0.4	1	0.7
OCC(O)/C=N/Nc1nc2ccccc2s1 (stereo not drawn)	114.8	16.9	-2.3	1	1.24
Cc1cc(C(=O)N2CCN(C(c3ccccc3)c3ccccc3)CC2)no1	108.7	6.7	-5.1	1.1	1
Cc1cnc(C)c(N2CCN(Cc3cn(C)nc3-c3cccc(Cl)c3)CC2)n1	96.5	6.1	-2.4	1	0.85
SMILES	STAT1 activator	APP 5'UTR act	FLuc inh counter	FLuc stim CS	NF-kB neuron act
CCOC(=O)N1CCC(N2Cc3cccc(C(=O)NCc4ccc(C)cc4)c3C2=O)CC1	101.5	9.9	-3.6	1	0.99
O=C(O)c1cc(=O)[nH]c2c(Cl)cccc12	91.7	2.3	-5.7	1.1	0.96
O=C(/C=C/c1ccc(Cl)cc1)NCCc1ccccc1	107.0	12.9	-0.5	1	1.43
Cc1ccc(/C=N/c2sc3c(c2C(N)=O)CCCC3)o1	146.0*	92.1	26.8	0.7	2.04
Cc1ccc(C(=O)/C=C/c2cn(CN3CCN(C)CC3)c3ccccc23)cc1	122.5	76.4	20.2	0.8	7.28*
c1ccn2cc(CSC3=NCCS3)nc2c1	129.7*	51.0	1.7	1	1.86
CCn1ccc(C(=O)Nc2ccccc2Cl)n1	138.4*	162.0*	21.4	0.8	4.14*
Cc1ccc2nc(-c3ccc4c(c3)OCCO4)cc(C(=O)O)c2c1	99.5	21.6	74.2*	0.3	1.39
CC(C)CCNC(=O)C(Cc1ccccc1)NS(=O)(=O)c1ccc2c(c1)c(=O)n(C)c(=O)n2C (stereo not drawn)	93.4	-0.7	-8.8	1.1	0.94
NC(=O)C(Cc1ccccc1)NS(=O)(=O)c1ccc(N2CCCC2=O)cc1 (stereo not drawn)	99.0	-2.3	-5.1	1.1	0.73
CCc1ccc(OCC(=O)Nc2ccc(-c3nc4ccccc4o3)c(O)c2)cc1	104.8	7.3	-2.9	1	1.62
COc1ccc(N=Cc2c(O)c3ccccc3oc2=O)cc1	139.8*	13.7	88.2*	0.1	0.93
NS(=O)(=O)c1ccc(N/C=C/C(=O)c2ccc(Br)cc2)cc1	142.6*	49.5	5.3	0.9	1.43
Cc1ccc2nc(-c3ccc(NC(=O)COC(=O)c4ccc(=O)[nH]c4)cc3)sc2c1	135.3*	165.0*	50.4*	0.5	6.49*
c1coc(CNc2c3c(nc4ncnn24)CCCC3)c1	97.1	12.2	-7.4	1.1	0.9
CC(=O)c1cnc2c(-c3ccc(Cl)cc3)cnn2c1C	125.7	7.1	-1.1	1	1.69
CCOC(=O)N/N=C/c1c(C)nn(-c2ccccc2Cl)c1Cl	124.8	55.3	43.3	0.6	1.93
Cc1nn(C)c(C)c1NC(=O)CSc1nc(-c2ccccc2Cl)nc2c1cnn2-c1ccccc1	109.9	-12.1	-4.3	1	1.02
CCCCN(C)C(=O)c1cc2cc3ccc(OC)cc3nc2s1	112.9	188.4*	84.7*	0.2	3.12
Clc1nc(CN2CCCCC2)nc2sc3c(c12)CCCC3	104.7	10.1	-7.2	1.1	3.65*
CC(C)C(=O)Nc1ccc(-c2csc(-c3ccccc3)n2)cc1	141.6*	133.2	2.5	1	1.77
COc1ccccc1Nc1nnc(SCC(=O)N2CCCC2=O)s1	110.7	1.0	19.8	0.8	1.25
N#Cc1c(NC(=O)c2nc3ncccn3n2)sc2c1CCCCC2	117.6	-18.5	56.9*	0.4	2.39
O=C(CCN1CCOCC1)c1ccc2c(c1)OCCO2	96.0	13.7	-8.9	1.1	1.11
Oc1ccc(Br)cc1-c1cc(-c2ccc(Cl)cc2)n[nH]1	98.3	4.4	2.7	1	1.17
COc1cc(SC)ccc1C(=O)Nc1ccccc1	135.3*	58.1	-3.3	1	3.66*
CCc1ccc(C2=NN(C(=O)OC)C(O)(C(F)(F)F)C2)cc1 (stereo not drawn)	66.0	136.2*	73.1*	0.3	3.18
CCN(CC(=O)NCCc1ccccc1)S(=O)(=O)c1ccc(Br)cc1	98.7	-10.3	-1.2	1	0.93
COc1cc2c(cc1NC(=O)COC(=O)C1CC(=O)N(Cc3ccco3)C1)oc1ccccc12 (stereo not drawn)	116.4	12.9	-6.6	1.1	1.54

Compound activity: PubChem, several laboratories
